From ChEMBL document CHEMBL1909567, “Synthesis and structure-activity relationship studies in translocator protein ligands based on a pyrazolo[3,4-b]quinoline scaffold” (J Med Chem, 2011) come the findings set out here.

Broadly, the IC50 is the concentration that inhibits the measured activity by half.

One test concerns the target Translocator protein (Rattus norvegicus, UniProt P16257). The test is described as follows: Displacement of [3H]PK11195 from TSPO in Sprague-Dawley rat brain homogenates after 90 mins by liquid scintillation spectrometry. It is filed as tissue-based. For orientation: In a radioligand displacement assay an active substance lowers the binding of a labelled ligand.
For test [1], the system named is Rattus norvegicus. The test is described as follows: Antinociceptive activity in rat peripheral mononeuropathy model assessed as decrease in right paw pressure at 5 mg/kg, po after 15 mins by analgesimetry (reference value: 34.8 +/- 3.7 g). The test is classed as functional.
Test [2] has as its system Rattus norvegicus. Kind of test: Antinociceptive activity in rat peripheral mononeuropathy model assessed as decrease in right paw pressure at 50 mg/kg, po after 15 mins by analgesimetry (reference value: 34.8 +/- 3.7 g). The test is classed as functional.
Test [3] concerns Rattus norvegicus. Kind of test: Antinociceptive activity in rat peripheral mononeuropathy model assessed as decrease in left paw pressure at 50 mg/kg, po after 15 mins by analgesimetry (reference value: 63.5 +/- 2.8 g). The test is classed as functional.
Test [4] concerns Mus musculus. The test is described as follows: Antianxiety activity in mouse assessed as increase in time spent in illuminated area at 10 mg/kg, po after 30 mins by light/dark box test (reference value: 116.4 +/- 7.5 sec). The test is classed as functional. The method, boiled down:
(§1)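 Male mice, housed 15 per cage, placed in the test room 24 h before testing for acclimatization. Drugs were given po in 1% carboxymethylcellulose at 10 mL/kg, 30 min before the light/dark box test. Time spent in the light box (s) was recorded. Values are mean ± SEM of at least 8 mice per group. ANOVA with Fisher's PLSD was used against vehicle.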

For test [5], the system named is Mus musculus. The test is described as follows: Antianxiety activity in mouse assessed as increase in time spent in illuminated area at 3 mg/kg, po after 30 mins by light/dark box test (reference value: 116.4 +/- 7.5 sec). The test is classed as functional. The gist of the method:
as §1

In test [6] the test system is Rattus norvegicus. Kind of test: Antinociceptive activity in rat peripheral mononeuropathy model assessed as decrease in right paw pressure at 50 mg/kg, po after 45 mins by analgesimetry (reference value: 32.9 +/- 2.6 g). It is filed as functional.
Test [7] has as its system Rattus norvegicus. The test is described as follows: Antinociceptive activity in rat peripheral mononeuropathy model assessed as decrease in left paw pressure at 50 mg/kg, po after 45 mins by analgesimetry (reference value: 63.0 +/- 2.4 g). It is filed as functional.
In test [8] the test system is Rattus norvegicus. The test is described as follows: Antinociceptive activity in rat peripheral mononeuropathy model assessed as decrease in right paw pressure at 50 mg/kg, po after 30 mins by analgesimetry (reference value: 31.3 +/- 2.8 g). The test is classed as functional.
Test [9] deals with Mus musculus. Kind of test: Antianxiety activity in mouse assessed as increase in time spent in illuminated area at 30 mg/kg, po after 30 mins by light/dark box test (reference value: 116.4 +/- 7.5 sec). The test is classed as functional. The method, boiled down: as §1
The subject of test [10] is Rattus norvegicus. Kind of test: Antinociceptive activity in rat peripheral mononeuropathy model assessed as decrease in left paw pressure at 50 mg/kg, po after 30 mins by analgesimetry (reference value: 59.65 +/- 2.6 g). The test is classed as functional.
The test system of test [11] is Rattus norvegicus. Kind of test: Antinociceptive activity in rat peripheral mononeuropathy model assessed as decrease in right paw pressure at 5 mg/kg, po after 30 mins by analgesimetry (reference value: 31.3 +/- 2.8 g). The test is classed as functional.
In test [12] the test system is Rattus norvegicus. Kind of test: Antinociceptive activity in rat peripheral mononeuropathy model assessed as decrease in left paw pressure at 5 mg/kg, po after 15 mins by analgesimetry (reference value: 63.5 +/- 2.8 g). The test is classed as functional.
In test [13] the test system is Rattus norvegicus. Kind of test: Antinociceptive activity in rat peripheral mononeuropathy model assessed as decrease in left paw pressure at 5 mg/kg, po after 30 mins by analgesimetry (reference value: 59.65 +/- 2.6 g). It is filed as functional.
Test [14] deals with Rattus norvegicus. Kind of test: Antinociceptive activity in rat peripheral mononeuropathy model assessed as decrease in left paw pressure at 5 mg/kg, po after 45 mins by analgesimetry (reference value: 63.0 +/- 2.4 g). It is filed as functional.
Test [15] concerns Rattus norvegicus. The test is described as follows: Antinociceptive activity in rat peripheral mononeuropathy model assessed as decrease in right paw pressure at 5 mg/kg, po after 45 mins by analgesimetry (reference value: 32.9 +/- 2.6 g). The test is classed as functional.
Test [16] deals with Mus musculus. The test is described as follows: Antianxiety activity in mouse assessed as increase in time spent in illuminated area at 1 mg/kg, po by light/dark box test (reference value: 116.4 +/- 7.5 sec). It is filed as functional. The gist of the method:
as §1

Chain of Translocator protein (P16257 whole entry, looked up): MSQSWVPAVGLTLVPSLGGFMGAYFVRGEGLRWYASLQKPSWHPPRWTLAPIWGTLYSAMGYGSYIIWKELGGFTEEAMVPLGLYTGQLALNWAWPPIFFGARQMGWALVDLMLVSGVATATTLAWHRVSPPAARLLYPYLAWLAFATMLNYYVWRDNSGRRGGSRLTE

For the molecule `CCCCN(C)C(=O)Cn1c2nc3ccccc3c(C)c2c(=O)n1-c1ccccc1`, the IC50 at Translocator protein is 65 nM.
Still for that read-out and setting: under `CCN(CC)C(=O)Cn1c2nc3ccccc3c(C)c2c(=O)n1-c1ccccc1` stands 180 nM.
At Translocator protein, `Cc1c2ccccc2nc2c1c(=O)n(-c1ccccc1)n2CC(=O)N(C(C)C)C(C)C` had a half-maximal inhibitory concentration (IC50) of 1390 nM.
`CCCN(CCC)C(=O)Cn1c2nc3ccccc3c(C)c2c(=O)n1-c1ccccc1`: the half-maximal inhibitory concentration (IC50) on Translocator protein worked out at 90 nM.
Still for that read-out and setting: under `CCCCN(CCCC)C(=O)Cn1c2nc3ccccc3c(C)c2c(=O)n1-c1ccccc1` stands 152 nM.
Same read-out and setting: next, `Cc1c2ccccc2nc2c1c(=O)n(-c1ccccc1)n2CC(=O)N(C)c1ccccc1`: 117 nM.
Consider `Cc1c2ccccc2nc2c1c(=O)n(-c1ccccc1)n2CC(=O)N(C)c1ccc(Cl)cc1`, for which the Activity in the test on Rattus norvegicus [1] was found to be 39.2 g; with Rattus norvegicus [2], 48.1 g; in the test with Rattus norvegicus [3], 61 g; in the test with Rattus norvegicus [6], 37 g; in the test on Rattus norvegicus [7], 59 g; with Rattus norvegicus [8], 44 g. Also, the Activity with Rattus norvegicus [10] is recorded as 58 g; in the test with Rattus norvegicus [11], 35.9 g; with Rattus norvegicus [12] it was 57.8 g; in the test with Rattus norvegicus [13], 63.6 g; in the test with Rattus norvegicus [14], 61.4 g; in the test with Rattus norvegicus [15], 33.4 g. In addition, the Time was 112.3 s with Mus musculus [4], 103.8 s in the test with Mus musculus [5] and 107.6 s in the test on Mus musculus [9]. The concentration for half-maximal inhibition (IC50) on Translocator protein came to 1.8 nM.
`COc1ccc(N(C)C(=O)Cn2c3nc4ccccc4c(C)c3c(=O)n2-c2ccccc2)cc1`: the concentration for half-maximal inhibition (IC50) at Translocator protein worked out at 17 nM.
The same measure, in the same setting: under `Cc1c2ccccc2nc2c1c(=O)n(-c1ccccc1)n2CC(=O)N(C)Cc1ccccc1` stands 881 nM; under `CCN(Cc1ccccc1)C(=O)Cn1c2nc3ccccc3c(C)c2c(=O)n1-c1ccccc1`, 220 nM; under `Cc1c2ccccc2nc2c1c(=O)n(-c1ccccc1)n2CC(=O)N(Cc1ccccc1)C(C)C`, 304 nM.
Regarding `CCCCN(Cc1ccccc1)C(=O)Cn1c2nc3ccccc3c(C)c2c(=O)n1-c1ccccc1`, at Translocator protein, the IC50 was found to be 697 nM.
Molecule `Cc1c2ccccc2nc2c1c(=O)n(-c1ccccc1)n2CC(=O)N(Cc1ccccc1)Cc1ccccc1` displayed a half-inhibitory concentration (IC50) at Translocator protein of 3460 nM.
The molecule `CCCCN(C)C(=O)Cn1c2nc3ccccc3c(C)c2c(=O)n1-c1ccc(F)cc1` yielded an IC50 at Translocator protein of 110 nM.
Still for that read-out and setting: under `CCN(CC)C(=O)Cn1c2nc3ccccc3c(C)c2c(=O)n1-c1ccc(F)cc1` stands 2270 nM; under `CCCN(CCC)C(=O)Cn1c2nc3ccccc3c(C)c2c(=O)n1-c1ccc(F)cc1`, 87 nM.
`Cc1c2ccccc2nc2c1c(=O)n(-c1ccc(F)cc1)n2CC(=O)N(C)c1ccc(Cl)cc1`: the Activity in the test with Rattus norvegicus [1] is 35.6 g; in the test on Rattus norvegicus [2], 49.4 g; in the test with Rattus norvegicus [3] it was 60.7 g; in the test with Rattus norvegicus [6], 36.3 g; in the test on Rattus norvegicus [7], 63.1 g; in the test with Rattus norvegicus [8] it was 47.2 g. Further, the Activity with Rattus norvegicus [10] was determined as 59.3 g; with Rattus norvegicus [11], 36.4 g; in the test on Rattus norvegicus [12] it was 58.7 g; with Rattus norvegicus [13], 57.7 g; in the test on Rattus norvegicus [14] it was 64.1 g; in the test with Rattus norvegicus [15], 36.3 g. The figures for the Time with Mus musculus [4], with Mus musculus [5] and in the test on Mus musculus [9] were 117.5 s, 106.8 s and 111.3 s, respectively. On Translocator protein, this molecule registered an IC50 of 6.8 nM.
In turn, `CCCCN(C)C(=O)Cn1c2nc3ccccc3c(C)c2c(=O)n1-c1ccc(Cl)cc1` showed a half-inhibitory concentration (IC50) at Translocator protein of 144 nM.
On the same count and under the same terms, next, `CCCN(CCC)C(=O)Cn1c2nc3ccccc3c(C)c2c(=O)n1-c1ccc(Cl)cc1`: 90 nM.
With `Cc1c2ccccc2nc2c1c(=O)n(-c1ccc(Cl)cc1)n2CC(=O)N(C)c1ccc(Cl)cc1`, the Activity in the test on Rattus norvegicus [1] worked out at 44.8 g; with Rattus norvegicus [2], 56.3 g; with Rattus norvegicus [3], 62.2 g; in the test with Rattus norvegicus [6], 42.5 g; in the test on Rattus norvegicus [7] it was 64.8 g; with Rattus norvegicus [8], 49.4 g. In addition, the Activity was determined as 61.8 g in the test with Rattus norvegicus [10]; 35.8 g in the test on Rattus norvegicus [11]; 61.4 g in the test with Rattus norvegicus [12]; 58.4 g in the test with Rattus norvegicus [13]; 63.8 g with Rattus norvegicus [14]; 32.7 g in the test on Rattus norvegicus [15]. In addition, the Time in the test on Mus musculus [4] is 169 s; with Mus musculus [5], 135.2 s; in the test on Mus musculus [16], 108.9 s. The half-inhibitory concentration (IC50) at Translocator protein was determined as 16 nM.
As to `CCCCN(C)C(=O)Cn1c2nn(-c3ccccc3)c(=O)c-2c(C)c2ccccc21`, the Time in the test with Mus musculus [4] amounted to 151.5 s; with Mus musculus [5], 117.4 s; in the test with Mus musculus [16], 103.7 s. This molecule also registered a concentration for half-maximal inhibition (IC50) at Translocator protein of 0.14 nM.
Consider `CCN(CC)C(=O)Cn1c2nn(-c3ccccc3)c(=O)c-2c(C)c2ccccc21`, for which, on Translocator protein, the half-inhibitory concentration (IC50) came to 0.83 nM.
As to `CCCCN(CCCC)C(=O)Cn1c2nn(-c3ccccc3)c(=O)c-2c(C)c2ccccc21`, the IC50 on Translocator protein stood at 0.34 nM.
The same measure, in the same setting: next, `Cc1c2c(=O)n(-c3ccccc3)nc-2n(CC(=O)N(C)c2ccc(Cl)cc2)c2ccccc12`: 0.13 nM; `CCCCN(C)C(=O)Cn1c2nn(-c3ccc(F)cc3)c(=O)c-2c(C)c2ccccc21`: 0.13 nM; `Cc1c2c(=O)n(-c3ccc(F)cc3)nc-2n(CC(=O)N(C)c2ccc(Cl)cc2)c2ccccc12`: 0.28 nM.
Take `CCN(Cc1ccccc1)C(=O)Cn1c(=O)n(C)c2cnc(-c3ccccc3)nc21`: the figures for the Time with Mus musculus [4], in the test on Mus musculus [5] and in the test on Mus musculus [16] were 162.3 s, 137.3 s and 110.8 s, respectively.
With `CN1C(=O)CN=C(c2ccccc2)c2cc(Cl)ccc21` [DIAZEPAM], the Time in the test with Mus musculus [16] is reported as 171.63 s.
